Test [1] relates to L1210. Description: Tested in vitro for cytotoxicity against leukemia L1210 cell line in mouse. The test is classed as functional, cell-based. A digest of the protocol: (§1)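 Cells were grown in RPMI 1640 with 10% FCS, and the L1210 medium also had 2-mercaptoethanol added. Compound was dissolved in Ca/Mg-free Dulbecco's PBS or saline, diluted in culture medium and applied for 72 h in a CO2 incubator. Cells were fixed in 0.1% glutaraldehyde and stained with 0.01% crystal violet. Dye was extracted in 50% EtOH–25 mM NaH2PO4 and OD read. IC50 is the concentration giving 50% reduction of optical density.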

The subject of test [2] is Mus musculus. The experiment in a line: Tested for in vivo antitumor activity against Lewis Lung Carcinoma cell line in mice and tumor weight change at 200 mg/Kg per day. Format: functional. The method in brief: (§2)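 A 2-mm cube of LLC was implanted s.c. in the backs of 9-week-old male BDF1 mice on day 0, with 7 mice per dose group. Drug in saline was given i.p. once daily on days 1–5 at 0.1 mL/10 g body weight. Tumor weight was measured on day 17. Percent inhibition compares the mean tumor weight of treated mice with vehicle-only controls.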

In test [3] the test system is Mus musculus. Description: Mean body weight change on 5th day at a dose of 200 mg/kg/day. Format: functional. A digest of the protocol:
(§3)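 LLC fragments were implanted s.c. into male BDF1 mice aged 9 weeks on day 0, with seven animals per dose. Drug dissolved in saline was given intraperitoneally once a day for 5 days, days 1–5. Mean body weight change was recorded on day 5 and on day 17 and compared with saline-vehicle controls.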

Test [4] has as its system Mus musculus. Description: Mean body weight change on 17th day at a dose of 200 mg/kg/day. The test is classed as functional. The method in brief:
as §3

In test [5] the test system is Mus musculus. Description: In vivo percent inhibition of Lewis Lung Carcinoma cell line in mice at 200 mg/Kg per day (p<0.001) compared with ara-C. The test is classed as functional. A digest of the protocol:
as §2

Test [6] deals with KB. Description: Tested in vitro for cytotoxicity against KB human oral epidermoid carcinoma cell line. Format: functional, cell-based. The method in brief: as §1
The test system of test [7] is Mus musculus. Description: In vivo percent inhibition of Lewis Lung Carcinoma cell line in mice at 100 mg/Kg per day (p<0.001) compared with ara-C. Format: functional. The method in brief: as §2
Test [8] relates to Mus musculus. Description: Mean body weight change on 17th day at a dose of 100 mg/kg/day. Format: functional. A digest of the protocol:
as §3

Test [9] concerns Mus musculus. Description: Mean body weight change on 5th day at a dose of 100 mg/kg/day. Format: functional. The method in brief:
as §3

For test [10], the system named is Lewis lung carcinoma cell line. Description: Tested in vitro for cytotoxicity against LLC Lewis lung carcinoma cell line. The test is classed as functional, cell-based. To be noted: Mus musculus. The method in brief:
as §1

The test system of test [11] is KATO III stomach cancer cell line. The experiment in a line: Tested in vitro for cytotoxicity against KATO III human stomach adenocarcinoma cell line. The test is classed as functional, cell-based. The method in brief: as §1
For test [12], the system named is Mus musculus. The experiment in a line: Tested in vivo for antitumor activity against Lewis Lung Carcinoma cell line in mice and tumor weight change at 100 mg/Kg per day. Format: functional. The method in brief:
as §2

The subject of test [13] is L1210. Description: tested in vitro for cytotoxicity against L1210 leukemia cell line in mouse. Format: functional, cell-based. A digest of the protocol:
as §1

The test system of test [14] is KATO III stomach cancer cell line. The experiment in a line: tested for in vitro cytotoxicity against KATO III human stomach adenocarcinoma cell line. Format: functional, cell-based. A digest of the protocol: as §1
For test [15], the system named is KB. The experiment in a line: tested in vitro for cytotoxicity against KB human oral epidermoid carcinoma cell line. Format: functional, cell-based. The method in brief:
as §1

For test [16], the system named is Lewis lung carcinoma cell line. The experiment in a line: tested for in vitro cytotoxicity against LLC Lewis lung carcinoma cell line. Format: functional, cell-based. To be noted: Mus musculus. The method in brief: as §1
Test [17] concerns KB. The experiment in a line: Tested for in vitro cytotoxicity against KB human oral epidermoid carcinoma cell line. The test is classed as functional, cell-based. The method in brief: as §1
Test [18] relates to KATO III stomach cancer cell line. The experiment in a line: Tested for in vitro cytotoxicity against KATO III human stomach adenocarcinoma cell line. Format: functional, cell-based. A digest of the protocol:
as §1

The test system of test [19] is Mus musculus. Description: In vivo percent inhibition of Lewis Lung Carcinoma cell line in mice at 100 mg/Kg per day (p<0.001) compared with NCDAC. Format: functional. A digest of the protocol: as §2
Test [20] concerns Mus musculus. Description: Tested for in vivo antitumor activity against Lewis Lung Carcinoma cell line in mice and tumor weight change at 100 mg/Kg per day. Format: functional. A digest of the protocol:
as §2

Test [21] deals with L1210. Description: Tested in vitro for cytotoxicity against L1210 leukemia cell line in mouse.
For test [22], the system named is Lewis lung carcinoma cell line. Description: Tested for in vitro cytotoxicity against LLC Lewis lung carcinoma cell line. To be noted: Mus musculus. Format: functional, cell-based. The method in brief:
as §1

Test [23] concerns Mus musculus. Description: In vivo percent inhibition of Lewis Lung Carcinoma cell line in mice drug at 200 mg/Kg per day (p<0.001) compared with NCDAC. Format: functional. The method in brief: as §2

The results in this text go back to ChEMBL document CHEMBL1126569, “Nucleosides and nucleotides. 123. Synthesis of 1-(2-deoxy-2-isocyano-beta-D-arabinofuranosyl)cytosine and related nucleosides as potential antitumor agents” (J Med Chem, 1993).

On to `[C-]#[N+][C@@H]1[C@H](n2ccc(N)nc2=O)OC(CO)[C@@H]1O` (stereo partly drawn), for which the IC50 was 12.6 µM in test [1], 7.9 µM in test [6], 4.9 µM in test [10] and 90 µM in [11]. Also, the Tumor weight in test [2] stood at 1.09 g; in test [12] it was 1.08 g. The Weight change in test [3] is recorded as 0.2; in test [4], 2.1; in test [8] it was 2; in test [9] it was 0.4. Further, the Inhibition ratio was determined as 60.6% in test [5] and 61% in test [7].
Take `[C-]#[N+][C@@H]1[C@H](n2ccc(=O)[nH]c2=O)OC(CO)[C@@H]1O` (stereo partly drawn): the IC50 is 34 µM in test [13], over 100 µM in test [14], 36.8 µM in [15] and over 100 µM in test [16].
As to `Nc1ccn([C@@H]2O[C@H](CO)[C@@H](O)[C@@H]2O)c(=O)n1` [CYTARABINE], the IC50 worked out at 0.64 µM in test [17], 0.3 µM in test [18], 0.12 µM in [21] and 5.6 µM in [22]. For the same compound, the Tumor weight in [2] stood at 0.34 g; in test [20], 0.47 g. The Inhibition ratio amounted to 83% in test [19] and 87.7% in test [23]. For the same compound, the Weight change in test [3] is on record as -0.1; in test [4] it was 0.7; in test [8] it was 0.8; in [9] it was -0.4.

A word on the IC50: it is the concentration needed to halve the response being measured. Read a low IC50 as greater potency.
